Results reported in ChEMBL document CHEMBL1629442, “Structure based optimization of chromen-based TNF-α converting enzyme (TACE) inhibitors on S1' pocket and their quantitative structure-activity relationship (QSAR) study” (Bioorg Med Chem, 2010).
Blank lines part the entries; values can stand above or below the compound they belong to.

Legend:
Mus musculus [1] = organism: Mus musculus; test: Inhibition of NO production in mouse Raw 264.7 cells assessed as No2- accumulation in the medium after 24 hrs; format: functional, cell-based
Outline: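 RAW264.7 cells cultured with inhibitors for 24 h. Supernatant mixed 1:1 with Griess reagent (1% sulfanilamide, 0.1% naphthylethylenediamine dihydrochloride, 2% phosphoric acid), 10 min at room temperature. Absorbance read at 540 nm against a NaNO2 standard curve.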

[2] = target: T1, Disintegrin and metalloproteinase domain-containing protein 17 (Homo sapiens, UniProt P78536); test: Inhibition of human TNF-alpha by fluorescent spectroscopy; format: functional
T1 sequence (P78536 whole entry, the tested form may be a part): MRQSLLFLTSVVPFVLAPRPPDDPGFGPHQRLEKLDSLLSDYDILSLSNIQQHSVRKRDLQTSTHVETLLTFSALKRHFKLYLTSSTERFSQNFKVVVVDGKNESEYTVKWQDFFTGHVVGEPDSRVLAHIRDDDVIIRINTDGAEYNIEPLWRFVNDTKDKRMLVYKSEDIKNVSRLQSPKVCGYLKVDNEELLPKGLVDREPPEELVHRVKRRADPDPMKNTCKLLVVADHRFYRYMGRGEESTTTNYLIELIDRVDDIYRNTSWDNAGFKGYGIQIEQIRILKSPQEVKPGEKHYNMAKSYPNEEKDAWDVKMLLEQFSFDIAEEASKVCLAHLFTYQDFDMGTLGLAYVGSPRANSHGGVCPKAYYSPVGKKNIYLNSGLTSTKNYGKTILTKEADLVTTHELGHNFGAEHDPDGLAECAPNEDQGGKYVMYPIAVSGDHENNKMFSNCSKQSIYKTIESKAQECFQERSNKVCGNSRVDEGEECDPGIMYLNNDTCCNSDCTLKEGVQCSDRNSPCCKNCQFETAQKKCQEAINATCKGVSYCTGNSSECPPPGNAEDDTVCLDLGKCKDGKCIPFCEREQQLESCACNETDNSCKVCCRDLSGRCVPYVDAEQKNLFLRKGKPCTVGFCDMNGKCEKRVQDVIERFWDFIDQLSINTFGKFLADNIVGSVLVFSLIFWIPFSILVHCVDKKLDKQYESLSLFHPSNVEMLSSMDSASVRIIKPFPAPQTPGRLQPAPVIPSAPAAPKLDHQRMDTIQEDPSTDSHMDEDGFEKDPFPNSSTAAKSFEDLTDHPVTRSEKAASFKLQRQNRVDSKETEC

[3] = target: T1, Disintegrin and metalloproteinase domain-containing protein 17; test: Inhibition of human TACE by fluorescent spectroscopy
Rattus norvegicus [4] = test: Antiinflammatory activity in Sprague-Dawley rat assessed as inhibition of carrageenan-induced paw edema at 30 mg/kg, ip administered 30 mins before carrageenan challenge measured at 12 hrs; format: functional; parameters: scale not given: the % may be the effect or the level left; conditions: route intraperitoneal
Outline: (§1)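 SD rats (150 g, 5 weeks, SPF), five per group: vehicle, indomethacin 10 mg/kg (DMSO/Tween 80/H2O 1:4:95) as positive control, or compound at 30 or 100 mg/kg (ethanol/PEG 400-based vehicle), given ip. Ankle thickness measured by caliper; swelling expressed as % increase over pre-treatment thickness. Inhibition taken relative to vehicle at 6 h and later time point.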

Rattus norvegicus [5] = test: Antiinflammatory activity in Sprague-Dawley rat assessed as inhibition of carrageenan-induced paw edema at 100 mg/kg, ip administered 30 mins before carrageenan challenge measured at 12 hrs; format: functional; parameters: scale not given: the % may be the effect or the level left; conditions: route intraperitoneal; outline: as §1
[6] = AUC (0 to infinity) in Sprague-Dawley rat at 5 mg/kg, iv; format: ADME, organism-based; parameters: time infinity, dose 5 mg/kg, route intravenous; conditions: plasma
Outline: (§2)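 Male SD rats (10 weeks old, 285–305 g), cannulated in the right jugular vein, dosed iv or po with compound in saline, N = 3 per route. Blood drawn through the cannula at set times over 24 h and spun for plasma. Acetonitrile protein precipitation with carbamazepine internal standard, LC/MS/MS in positive MRM mode, non-compartmental analysis.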

Interstitial collagenase = target: T2, Interstitial collagenase (Homo sapiens, UniProt P03956); test: Inhibition of human MMP1 in cell-free system by fluorescent spectroscopy
T2 sequence (P03956 whole entry): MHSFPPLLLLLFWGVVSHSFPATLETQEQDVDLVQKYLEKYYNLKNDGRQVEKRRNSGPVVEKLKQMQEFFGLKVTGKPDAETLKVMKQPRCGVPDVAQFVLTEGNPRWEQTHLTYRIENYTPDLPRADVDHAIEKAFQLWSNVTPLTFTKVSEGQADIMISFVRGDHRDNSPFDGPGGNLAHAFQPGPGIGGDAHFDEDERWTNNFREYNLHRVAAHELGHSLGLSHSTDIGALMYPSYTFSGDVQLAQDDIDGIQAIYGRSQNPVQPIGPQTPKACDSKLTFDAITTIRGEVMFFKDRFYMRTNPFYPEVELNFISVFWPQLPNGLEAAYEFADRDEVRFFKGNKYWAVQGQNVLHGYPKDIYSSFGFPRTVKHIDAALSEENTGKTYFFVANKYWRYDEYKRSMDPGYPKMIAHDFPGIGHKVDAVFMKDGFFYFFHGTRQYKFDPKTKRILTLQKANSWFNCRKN

Mus musculus [7] = test: Inhibition of LPS-alpha induced TNF-alpha production in BALB/c mouse assessed as decreased plasma TNF level at 30 mg/kg, po administered post LPS challenge measured after 60 mins by ELISA; format: functional; conditions: 1 h
Outline: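 BALB/c mice (7–9 weeks), four per group, fasted 24 h. LPS given ip; compound given orally at 30 mg/kg ([…]). Serum collected from the heart and TNF-α measured by ELISA; percent inhibition reported.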

[8] = Half life in Sprague-Dawley rat at 5 mg/kg, iv; format: ADME, organism-based; parameters: dose 5 mg/kg, route intravenous; conditions: in vivo; outline: as §2
[9] = Half life in human liver microsomes at 40 uM by LC/MS/MS; format: ADME, Microsome
Outline: (§3)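 Compound at 40 µM with human liver microsomes (1 mg/mL), preincubated 5 min at 37 °C, then started with NADPH (1 mM final). Aliquots taken at 0, 15, 45 and 80 min and quenched with ice-cold acetonitrile containing carbamazepine internal standard. Centrifuged, then LC/MS/MS for parent; half-life and microsomal clearance derived.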

[10] = Cmax in Sprague-Dawley rat at 30 mg/kg, po; format: ADME, organism-based; parameters: dose 30 mg/kg, route oral; conditions: in vivo; outline: as §2
[11] = target: Matrix metalloproteinase-9 (Homo sapiens, UniProt P14780); test: Inhibition of human MMP9 in cell-free system by fluorescent spectroscopy
Matrix metalloproteinase-9, sequence (P14780 whole entry, the tested form may be a part): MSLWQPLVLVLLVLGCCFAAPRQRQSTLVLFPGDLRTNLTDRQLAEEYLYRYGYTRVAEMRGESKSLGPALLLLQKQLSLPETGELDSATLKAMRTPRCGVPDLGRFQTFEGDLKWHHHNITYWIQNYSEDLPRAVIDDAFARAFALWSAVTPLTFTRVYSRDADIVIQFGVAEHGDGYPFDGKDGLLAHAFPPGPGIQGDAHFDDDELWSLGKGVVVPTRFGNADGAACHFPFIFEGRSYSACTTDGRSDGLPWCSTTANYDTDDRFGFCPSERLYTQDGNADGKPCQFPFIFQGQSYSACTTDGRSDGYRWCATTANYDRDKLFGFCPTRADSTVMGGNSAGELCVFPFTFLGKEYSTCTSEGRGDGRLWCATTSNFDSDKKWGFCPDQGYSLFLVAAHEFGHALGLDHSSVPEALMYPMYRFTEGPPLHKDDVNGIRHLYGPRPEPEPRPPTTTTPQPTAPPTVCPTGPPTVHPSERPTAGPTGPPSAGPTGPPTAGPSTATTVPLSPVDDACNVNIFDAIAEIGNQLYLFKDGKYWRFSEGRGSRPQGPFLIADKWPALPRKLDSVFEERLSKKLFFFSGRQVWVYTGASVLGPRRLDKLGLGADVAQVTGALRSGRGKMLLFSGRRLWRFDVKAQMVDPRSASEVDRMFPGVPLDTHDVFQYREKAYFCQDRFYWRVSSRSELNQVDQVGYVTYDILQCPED
Outline: (§4)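 Recombinant human MMP-3 or MMP-9 catalytic domain with fluorogenic quenched peptide Mca-Pro-Leu-Gly-Leu-Dpa-Ala-Arg-NH2. Cleavage followed as fluorescence increase (excitation 324, emission 420). Rate of emission change taken as enzyme activity; IC50 values are means of three experiments.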

[12] = Oral bioavailability in Sprague-Dawley rat at 30 mg/kg, po; format: ADME, organism-based; conditions: in vivo; outline: as §2
[13] = Tmax in Sprague-Dawley rat at 30 mg/kg, po; format: ADME, organism-based; parameters: dose 30 mg/kg, route oral; conditions: in vivo; outline: as §2
Rattus norvegicus [14] = test: Antiinflammatory activity in Sprague-Dawley rat assessed as inhibition of carrageenan-induced paw edema at 100 mg/kg, ip administered 30 mins before carrageenan challenge measured at 6 hrs; format: functional; parameters: scale not given: the % may be the effect or the level left; conditions: route intraperitoneal; outline: as §1
[15] = Mean residence time (infinity) in Sprague-Dawley rat at 5 mg/kg, iv; format: ADME, organism-based; parameters: dose 5 mg/kg, route intravenous; conditions: in vivo; outline: as §2
[16] = Metabolic stability in human liver microsomes at 40 uM by LC/MS/MS; format: ADME, Microsome; outline: as §3
Stromelysin-1 = Stromelysin-1 (Homo sapiens, UniProt P08254); test: Inhibition of human MMP3 in cell-free system by fluorescent spectroscopy; outline: as §4
Stromelysin-1, sequence (P08254 whole entry): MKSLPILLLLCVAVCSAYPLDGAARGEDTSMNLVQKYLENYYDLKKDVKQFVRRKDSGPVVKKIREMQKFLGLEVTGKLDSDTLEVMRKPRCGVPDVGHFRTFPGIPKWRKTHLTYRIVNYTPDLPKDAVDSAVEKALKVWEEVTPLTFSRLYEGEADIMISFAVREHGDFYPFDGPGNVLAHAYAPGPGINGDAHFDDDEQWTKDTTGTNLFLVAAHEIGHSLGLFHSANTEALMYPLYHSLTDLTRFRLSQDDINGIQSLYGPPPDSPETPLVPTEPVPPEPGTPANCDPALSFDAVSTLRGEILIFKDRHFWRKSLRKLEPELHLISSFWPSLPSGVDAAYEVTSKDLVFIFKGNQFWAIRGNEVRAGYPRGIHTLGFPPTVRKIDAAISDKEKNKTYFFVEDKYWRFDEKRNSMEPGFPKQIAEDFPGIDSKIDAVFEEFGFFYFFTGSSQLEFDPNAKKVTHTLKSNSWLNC

Rattus norvegicus [17] = test: Antiinflammatory activity in Sprague-Dawley rat assessed as inhibition of carrageenan-induced paw edema at 30 mg/kg, ip administered 30 mins before carrageenan challenge measured at 6 hrs; format: functional; parameters: scale not given: the % may be the effect or the level left; conditions: route intraperitoneal; outline: as §1
[18] = AUC (0 to infinity) in Sprague-Dawley rat at 30 mg/kg, po; format: ADME, organism-based; parameters: time infinity, dose 30 mg/kg, route oral; conditions: plasma; outline: as §2
[19] = Half life in Sprague-Dawley rat at 30 mg/kg, po; format: ADME, organism-based; parameters: dose 30 mg/kg, route oral; conditions: in vivo; outline: as §2
[20] = Volume of distribution at steady state in Sprague-Dawley rat at 5 mg/kg, iv; format: ADME, organism-based; parameters: dose 5 mg/kg, route intravenous; conditions: in vivo, read-out: Vdss; outline: as §2
[21] = Mean residence time (infinity) in Sprague-Dawley rat at 30 mg/kg, po; format: ADME, organism-based; parameters: dose 30 mg/kg, route oral; conditions: in vivo; outline: as §2
[22] = Clearance in Sprague-Dawley rat at 5 mg/kg, iv; format: ADME, organism-based; parameters: dose 5 mg/kg, route intravenous; conditions: in vivo; outline: as §2

SMILES: Cc1ccc2oc(=O)c(CC(Cc3ccccc3)C(=O)NO)cc2c1 (stereo not given)
IC50 (Mus musculus [1]): Not Active | IC50 [2]: 520 nM | IC50 [3]: 0.5 nM

SMILES: Cc1ccc2oc(=O)c(CC(CCCc3ccc(OCCN4CCCCC4)cc3)C(=O)NO)cc2c1 (stereo not given)
IC50 (Mus musculus [1]): Not Active | IC50 [2]: 320 nM | IC50 [3]: 1.07 nM

SMILES: Cc1ccc2oc(=O)c(CC(CCCc3cccc(OCCN4CCCCC4)c3)C(=O)NO)cc2c1 (stereo not given)
IC50 (Mus musculus [1]): Not Active | IC50 [2]: 230 nM | IC50 [3]: 0.27 nM

SMILES: Cc1ccc2oc(=O)c(CC(CCCCc3ccccc3)C(=O)NO)cc2c1 (stereo not given)
IC50 (Mus musculus [1]): Not Active | IC50 [2]: > 3000 nM | IC50 [3]: 32.8 nM

SMILES: Cc1ccc2oc(=O)c(CC(CCc3cccc(OCCN4CCCCC4)c3)C(=O)NO)cc2c1 (stereo not given)
IC50 (Mus musculus [1]): Not Active | IC50 [2]: 240 nM | IC50 [3]: 0.9 nM

SMILES: Cc1ccc2oc(=O)c(CC(Cc3cccc(OCCN4CCCCC4)c3)C(=O)NO)cc2c1 (stereo not given)
IC50 (Mus musculus [1]): Not Active | IC50 [2]: 260 nM | IC50 [3]: 1.07 nM

SMILES: CCN(CC)CCOc1ccc(CCC(Cc2cc3ccc(C)cc3oc2=O)C(=O)NO)cc1 (stereo not given)
Activity (Rattus norvegicus [4]): 14% | Activity (Rattus norvegicus [5]): 35% | AUC(0-inf) [6]: 1880 ng·h/mL | IC50 (Interstitial collagenase): 557 nM | IC50 (Mus musculus [1]): Not Active | inhibition in vivo at 30 mg/kg (Mus musculus [7]): 74% | half-life [8]: 2.8 h | half-life at 40 µM [9]: 1.22 h | Cmax [10]: 1140 ng/mL | IC50 [11]: 23 nM | bioavailability [12]: 41.6% | IC50 [2]: 60 nM | Tmax [13]: 2 h | Activity (Rattus norvegicus [14]): 20% | MRT inf [15]: 1.14 h | IC50 [3]: 0.28 nM | microsomal CLint at 40 µM [16]: 9.5 µL/min/mg | IC50 (Stromelysin-1): 8.7 nM | Activity (Rattus norvegicus [17]): 8% | AUC(0-inf) [18]: 4690 ng·h/mL | half-life [19]: 3.19 h | Vd [20]: 3.04 L/kg | MRT inf [21]: 2.9 h | clearance [22]: 44.3 mL/min/kg

SMILES: Cc1ccc2oc(=O)c(CC(CCc3ccc(O)cc3)C(=O)NO)cc2c1 (stereo not given)
IC50 (Mus musculus [1]): Not Active | IC50 [2]: 920 nM | IC50 [3]: 0.3 nM

Continued, values first:

IC50 (Mus musculus [1]): Not Active | IC50 [2]: 110 nM | IC50 [3]: 0.66 nM
SMILES: Cc1ccc2oc(=O)c(CC(CCc3ccc(OCCN(C)C)cc3)C(=O)NO)cc2c1 (stereo not given)

IC50 (Mus musculus [1]): Not Active | IC50 [2]: 70 nM | IC50 [3]: 0.46 nM
SMILES: CCN(CC)CCOc1ccc(CCC(Cc2cc3ccc(F)cc3oc2=O)C(=O)NO)cc1 (stereo not given)

IC50 (Mus musculus [1]): Not Active | IC50 [2]: 140 nM | IC50 [3]: 0.53 nM
SMILES: CCN(CC)CCOc1ccc(CCC(Cc2cc3cc(C)ccc3oc2=O)C(=O)NO)cc1 (stereo not given)

IC50 (Mus musculus [1]): Not Active | IC50 [2]: 200 nM | IC50 [3]: 1.04 nM
SMILES: Cc1ccc2oc(=O)c(CC(CCc3ccc(OCCN4CCCCC4)cc3)C(=O)NO)cc2c1 (stereo not given)

IC50 (Mus musculus [1]): Not Active | IC50 [2]: 1500 nM | IC50 [3]: 10.9 nM
SMILES: Cc1ccc2oc(=O)c(CC(Cc3ccc(OCCN4CCCCC4)cc3)C(=O)NO)cc2c1 (stereo not given)
